Shown is part of a subset that was picked to be rich in hits.
RORA inh: blocks the human nuclear receptor RORA. P35398. CHO-K1 Gal4-RORA LBD luciferase reporter, luminescence. inhibition, % at 10 µM. AID 561. 65,000 compounds, 0.43% hits;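 active = inhibition above the mean of all tested compounds plus 3 SD, cut at about 52% in these data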;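 note: 0% = RORA-transfected cells with DMSO and 100% = mock-transfected cells lacking RORA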
Target sequence (P35398 whole entry, looked up, the tested form may be a part): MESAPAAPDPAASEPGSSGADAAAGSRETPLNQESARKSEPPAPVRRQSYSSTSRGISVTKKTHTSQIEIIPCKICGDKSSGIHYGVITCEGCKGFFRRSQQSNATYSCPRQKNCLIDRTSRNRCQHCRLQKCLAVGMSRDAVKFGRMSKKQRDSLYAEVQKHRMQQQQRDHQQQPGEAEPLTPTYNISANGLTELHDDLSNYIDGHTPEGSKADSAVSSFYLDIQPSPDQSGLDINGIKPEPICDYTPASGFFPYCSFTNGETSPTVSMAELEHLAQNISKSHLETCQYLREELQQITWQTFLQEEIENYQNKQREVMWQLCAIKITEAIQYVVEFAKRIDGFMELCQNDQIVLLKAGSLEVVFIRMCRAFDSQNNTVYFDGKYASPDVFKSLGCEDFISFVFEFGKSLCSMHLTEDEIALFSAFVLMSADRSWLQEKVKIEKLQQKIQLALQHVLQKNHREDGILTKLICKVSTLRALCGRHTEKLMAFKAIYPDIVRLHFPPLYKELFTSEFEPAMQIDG
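Material: transiently transfected CHO-K1 cells, Gal4-DBD/human RORA-LBD fusion plus 5xGal4-luciferase reporter; doses: single concentration per compound, 10 µM final; incubation: 20 h at 37 °C; detection: luminescence from basal luciferase reporter expression; read-out: % inhibition of basal luciferase versus +RORA/-RORA DMSO controls; replication: tested once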
* = called active by the depositor.

SMILES	RORA inh
c1ccc(-c2noc(CN3CCN(c4ccccc4)CC3)n2)cc1	9.2
NC(=O)c1ccc(NC(=O)CCCc2nc(-c3ccccc3Cl)no2)cc1	0.0
O=C(Cn1cnc2c(oc3ccccc32)c1=O)N1CCN(c2ccccc2)CC1	-8.6
CCn1c(C)nc2cc(-c3nc4n(n3)Cc3ccccc3-4)ccc21	95.7*
CC1CN(c2ncnc3c2cnn3-c2ccc(Cl)cc2)CC(C)O1 (configuration not stated)	-67.1
O=C(O)CSCC(=O)Nc1cccc2ccccc12	11.5
O=C(Nc1nc(-c2ccccn2)cs1)c1ccc(Cl)s1	64.9*
O=C(Nc1ccc2nc3n(c(=O)c2c1)CCCCC3)c1ccccn1	-54.4
CCOC(=O)N1CCN(C(=O)CSc2nnc(CNC(=O)c3c(F)cccc3Cl)o2)CC1	-10.8
CCCCNC(=O)c1cc2c(=O)n3cccc(C)c3nc2n(Cc2ccncc2)c1=N	20.3
CC1CCc2ccccc2N1C(=O)c1cccs1 (configuration not stated)	2.4
O=C(Nc1sc2c(c1C(=O)O)CCCCC2)c1ccco1	-62.5
Oc1ccc(-c2nnc(SCC3CCCCC3)o2)cc1	-58.9
c1ccc(OCCCn2nnc(-c3ccc(N4CCOCC4)cc3)n2)cc1	-4.1
CCC(C)c1cc(S(=O)(=O)N2CCOCC2)ccc1OC (configuration not stated)	11.3
Cc1ccc2[nH]c(-c3cccc(N)c3)cc2c1	-54.9
CNc1nc2c(c(=O)[nH]c(=O)n2C)n1CCOC	9.1
Cc1ccc(C)n1-c1ccc(N2CCOCC2)nc1	12.1
Cc1ccc(NC(=O)NC2(C(=O)NCc3ccco3)CCCCC2)cc1	22.2
CC1CCN(C(=O)CN2C(=O)c3ccccc3S2(=O)=O)CC1	-26.3
CC(C)Oc1ccccc1-c1nc(SCC(=O)O)n[nH]1	4.2
O=C(CSCc1cccc(F)c1)N1CCN(c2ccccc2)CC1	-52.6
COC(=O)CN(c1ccc(C)c(Cl)c1)S(C)(=O)=O	-14.7
Cc1ccccc1-n1c(=O)cc(N2CCN(C(=O)c3ccco3)CC2)[nH]c1=O	3.1
O=C(Nc1ccccc1)OCc1ccccn1	-60.5
SMILES	RORA inh
OC(CCN1CCOCC1)(c1ccc(Cl)cc1)C1CCCCC1 (configuration not stated)	7.1
COc1ccccc1-c1cn(S(=O)(=O)c2ccc(C)cc2)nc1N	-4.1
c1ccc(CCc2nc(-c3ccccn3)no2)cc1	-53.7
CCC(CO)NCCNC(CC)CO (configuration not stated)	15.2
COc1ccc(Cc2nc(-c3cccs3)no2)cc1OC	-9.6
COc1ccc(Cn2c(C3CC3)nc3ccc(NC(=O)c4ccco4)cc3c2=O)cc1	-43.7
COc1ccc(-n2ncc3c(N(C)C4CCCCC4)ncnc32)cc1	75.5*
CC1CCN(C(=O)C(NS(=O)(=O)c2cccc3nsnc23)c2ccccc2)CC1 (configuration not stated)	8.1
CCOC(=O)C1CCCN(C(=O)C2CCN(S(=O)(=O)c3cnc[nH]3)CC2)C1 (configuration not stated)	9.5
CN1CCN(c2cc(=O)n(C3CCCCC3)c(=O)[nH]2)CC1	5.2
Cc1ccc(-c2nnc(SCC(=O)Nc3ccccc3F)o2)cc1	63.2*
Cn1c(=O)[nH]c(=O)c2c1nc(Sc1nc3ccccc3s1)n2Cc1ccccc1	-4.1
Nc1nc(CSc2nc3ccccc3s2)nc(N2CCCCC2)n1	-14.1
COc1ccccc1N1CCN(c2cc(=O)n(-c3ccccc3Cl)c(=O)[nH]2)CC1	-12.0
CCc1ccc(-c2nnn(CCC(=O)OC)n2)cc1	53.3*
COc1cccc(OC)c1-c1nn2c(-c3ccccc3Cl)nnc2s1	13.6
COC(=O)c1cc(-c2ccccc2)n(CC(=O)O)c1C	36.3
Cc1ccc(-c2nnc(CSc3nncn3N)o2)cc1	-2.8
CCS(=O)(=O)n1nc(-c2ccccc2)cc1N	0.0
O=C1/C(=C/Nc2ccc3c(c2)OCO3)CCc2ccccc21	72.4*
Cc1cc(C)n(Cc2ccc(C(=O)NCCC3=CCCCC3)o2)n1	7.9
c1ccc2c(c1)Cc1cc(CN3CCOCC3)ccc1-2	-67.7
Cc1cccc(-c2noc(Cc3ccccc3)n2)c1	-24.0
COC(=O)c1nnn(CC(=O)Nc2cccc(Cl)c2)c1C(=O)OC	3.7
COc1ccc(C(=O)Nc2ccc(C)cn2)c(OC)c1	78.3*
SMILES	RORA inh
CCOc1ccc(CCNC(=O)C(O)c2ccccc2)cc1 (configuration not stated)	3.2
COc1cc(NC(=O)Cn2c(-c3cncs3)nc3ccccc32)cc(OC)c1OC	-3.8
CC(=O)c1c(N2CCN(Cc3ccc4c(c3)OCO4)CC2)nc(=S)n(-c2ccccc2)c1C	10.6
C=CCC1CCCCC12NC(=O)NC2=O (configuration not stated)	-2.9
CN(C)C(=O)CCc1nc(-c2ccc(C(C)(C)C)cc2)no1	81.8*
COCCn1c(C)cc(C(=O)CSc2nnc(C)s2)c1C	68.1*
CC(=O)c1c(C)[nH]c(C(=O)OCCCCN2C(=O)c3ccccc3C2=O)c1C	77.7*
CCc1ccc(NC(=O)CSc2nnc(Cc3cccn3C)n2-c2ccc(F)cc2)cc1	7.4
CC1=C(C#N)C(=O)OC(C)(C)C1	-25.2
Cc1nnc(SC(=O)N2c3ccccc3Sc3ccccc32)s1	71.3*
Cc1ccc(-c2cc3nc(C)cc(NCc4ccco4)n3n2)cc1	-59.1
CCCn1c(N)c(Sc2ccc(Cl)cc2)c(=O)n(CCC)c1=O	-5.6
CCOC(=O)c1[nH]c(C)c(C(=O)Nc2ccc(F)cc2)c1C	8.4
C/C(O)=c1/ccc2cccc3nc(C)nc1c23	3.4
Cc1[nH]c2ccc(-c3nnc(SCC(=O)c4ccccc4F)o3)cc2c1C	-6.9
CCOC(=O)c1sc(C)c(C(=O)NCCCN2CCOCC2)c1N	0.7
N#C/C(=C/c1ccc(N2CCCCCC2)o1)c1ccc(F)cc1	62.1*
COc1ccc(-c2cn3c(C)c(C(=O)NC(C)(C)C)sc3n2)cc1	-56.0
CCCc1cc(=O)[nH]c(SCC(=O)Nc2ccc(OC(F)F)cc2)n1	18.3
CCOC(=O)NCCc1c(C)nc2c(c(C)nn2C(C)(C)C)c1C	11.5
CCOC(=O)c1[nH]c(C)c(C(=O)Nc2ccccc2F)c1C	-110.5
CC(=O)c1cccc(-n2nnnc2SCC(=O)Nc2ccccc2N2CCCCC2)c1	-14.1
CCc1ccccc1NC(=O)c1ccc(F)c(S(=O)(=O)N2CCC(C(N)=O)CC2)c1	10.5
O=C(NCc1ccco1)c1ccc2nc3sc4c(c3c(=O)n2c1)CCCC4	56.0*
CC1=C(C(=O)OC(C)(C)C)C(c2ccco2)C(C#N)=C(N)O1 (configuration not stated)	-1.7
CCC(C)NC(=O)C1CCCN(C(=O)Nc2ccc(F)cc2)C1 (configuration not stated)	-6.6

Compound activity deposited in PubChem BioAssay by The Scripps Research Institute Molecular Screening Center.
